Key:
[1] = molecular target: T1, ADP-ribosyl cyclase/cyclic ADP-ribose hydrolase 1 (Homo sapiens, UniProt P28907); test: Drug metabolism assessed as human CD38 catalytic domain-mediated compound hydrolysis at 1 mM using 1 ug/mL CD38 by RP-HPLC method; format: ADME; conditions: 1000 µM
T1 sequence (P28907 whole entry): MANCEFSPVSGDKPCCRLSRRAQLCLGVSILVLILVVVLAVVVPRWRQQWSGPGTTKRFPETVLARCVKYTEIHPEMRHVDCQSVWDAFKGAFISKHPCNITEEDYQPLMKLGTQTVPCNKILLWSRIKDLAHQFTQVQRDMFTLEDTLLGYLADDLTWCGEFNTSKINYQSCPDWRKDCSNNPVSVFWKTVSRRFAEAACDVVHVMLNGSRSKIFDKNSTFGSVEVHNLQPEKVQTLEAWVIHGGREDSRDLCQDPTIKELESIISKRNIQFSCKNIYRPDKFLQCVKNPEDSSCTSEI
In short: (§1)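 Human CD38 catalytic domain diluted in 20 mM Tris-HCl pH 8 to 4 mg/mL or 1 μg/mL, added to inhibitor (1 mM final) at room temperature; no-enzyme control run in parallel. At time points, aliquots diluted 20-fold in water and analysed by RP-HPLC: isocratic elution, 1 mL/min, ion-pair buffer 0.17% cetrimide and 45% phosphate buffer (pH 6.4) in MeOH, photodiode array detection 210–350 nm.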

[2] = molecular target: T1, ADP-ribosyl cyclase/cyclic ADP-ribose hydrolase 1; test: Drug metabolism assessed as human CD38 catalytic domain-mediated compound hydrolysis at 1 mM using 4 mg/mL CD38 by RP-HPLC method; format: ADME; conditions: 1000 µM; in short: as §1
[3] = molecular target: T1, ADP-ribosyl cyclase/cyclic ADP-ribose hydrolase 1; test: Drug metabolism assessed as human CD38 catalytic domain-mediated compound hydrolysis at 1 mM by RP-HPLC method; format: ADME; conditions: 1000 µM; in short: as §1
[4] = molecular target: T1, ADP-ribosyl cyclase/cyclic ADP-ribose hydrolase 1; test: Inhibition of human CD38 catalytic domain assessed as reduction in cADPR hydrolysis incubated for 10 mins by fluorimetric cycling assay
[5] = Retention time of the compound at 1 mM in presence of human CD38 catalytic domain by RP-HPLC method; format: physicochemical; conditions: 1000 µM; in short: as §1
[6] = molecular target: T1, ADP-ribosyl cyclase/cyclic ADP-ribose hydrolase 1; test: Drug metabolism assessed as human CD38 catalytic domain-mediated compound hydrolysis by measuring 8-NH2-N9-butyl-IDPR level at 1 mM by RP-HPLC method; format: ADME; conditions: 1000 µM; in short: as §1
[7] = Retention time of the compound using 1 mM 8-NH2-N9-butyl-cIDPR in presence of human CD38 catalytic domain by RP-HPLC method; format: physicochemical; in short: as §1
[8] = molecular target: T1, ADP-ribosyl cyclase/cyclic ADP-ribose hydrolase 1; test: Drug level assessed as human CD38 catalytic domain-mediated compound formation using 1 mM 8-NH2-N9-butyl-cIDPR by RP-HPLC method; format: ADME; in short: as §1

SMILES | Drug metabolism [1] | Drug metabolism [2] | Drug metabolism [3] | further results
O=c1c2ncn3c2ncn1[C@@H]1O[C@H](COP(=O)(O)OP(=O)(O)OC[C@H]2O[C@@H]3[C@H](O)[C@@H]2O)[C@@H](O)[C@H]1O | metabolite_notdetected | metabolite_detected | metabolite_detected | IC50 [4]: 276 µM
O=c1c2ncn3c2ncn1[C@@H]1O[C@H](COP(=O)(O)OP(=O)(O)OCCCC3)[C@@H](O)[C@H]1O | – | – | metabolite_detected | –
Nc1nc2c(=O)[nH]cnc2n1CCCCOP(=O)(O)OP(=O)(O)OC[C@H]1OC(O)[C@H](O)[C@@H]1O (some centres not stated) | – | – | – | Retention_time [7]: 10.6 min; Drug metabolism [8]: metabolite_detected

Now from value to compound, other results behind:

Drug metabolism [1] | Drug metabolism [2] | Drug metabolism [3] | SMILES | further results
– | – | metabolite_detected | O=c1c2nc(Br)n3c2ncn1[C@@H]1O[C@H](COP(=O)(O)OP(=O)(O)OCCCC3)[C@@H](O)[C@H]1O | –
metabolite_notdetected | metabolite_detected | – | Nc1nc2c(=O)n3cnc2n1CCCCOP(=O)(O)OP(=O)(O)OC[C@H]1O[C@@H]3[C@H](O)[C@@H]1O | Retention_time [5]: 9.1 min; Drug metabolism [6]: metabolite_detected
